Test results taken from ChEMBL document CHEMBL1149148, “Synthesis and structure-activity relationships of novel 7-substituted 1,4-dihydro-4-oxo-1-(2-thiazolyl)-1,8-naphthyridine-3-carboxylic acids as antitumor agents. Part 2” (J Med Chem, 2004).
Values after ≈ are worked out from the molar mass of the structure shown.

Experiments:
Mus musculus [1] = test: Ratio of median survival time of treated mice (T) to that of median survival time of controls (C) in mice infected with p388 cells (in vivo) at a dose of 25 mg/kg; assay type: functional
Procedure, shortened: (§1)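 BDF1 mice implanted ip with 0.1 mL diluted ascites fluid carrying 10⁶ P388 leukemia cells. Dosing ip on days 1 and 5 after implantation. Test compounds were suspended in 0.4% CMC, and reference drugs were dissolved and diluted in distilled water. Seven mice per group. T/C (%) = median survival time of treated group / median survival time of control group × 100.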

Mus musculus [2] = test: Ratio of median survival time of treated mice (T) to that of median survival time of controls (C) in mice infected with p388 cells (in vivo) at a dose of 50 mg/kg; assay type: functional; procedure, shortened: as §1
Mus musculus [3] = test: Ratio of median survival time of treated mice (T) to that of median survival time of controls (C) in mice infected with p388 cells (in vivo) at a dose of 0.78 mg/kg; assay type: functional; procedure, shortened: as §1
Mus musculus [4] = test: Ratio of median survival time of treated mice (T) to that of median survival time of controls (C) in mice infected with p388 cells (in vivo) at a dose of 3.13 mg/kg; assay type: functional; procedure, shortened: as §1
[5] = Solubility at pH 7.2; assay type: physicochemical; settings: buffer
Procedure, shortened: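 Water solubility measured in pH 7.2 phosphate buffer, reported in mg/mL.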

P388 = test: Cytotoxic activity against murine P388 leukemia cells; assay type: functional, cell-based; settings: Mus musculus
Mus musculus [6] = test: Ratio of median survival time of treated mice (T) to that of median survival time of controls (C) in mice infected with p388 cells (in vivo) at a dose of 6.25 mg/kg; assay type: functional; procedure, shortened: as §1
Mus musculus [7] = test: Ratio of median survival time of treated mice (T) to that of median survival time of controls (C) in mice infected with p388 cells (in vivo) at a dose of 12.5 mg/kg; assay type: functional; procedure, shortened: as §1
Mus musculus [8] = test: Ratio of median survival time of treated mice (T) to that of median survival time of controls (C) in mice infected with p388 cells (in vivo) at a dose of 1.56 mg/kg; assay type: functional; procedure, shortened: as §1
Hs746T = test: Cytotoxic activity against human tumor Hs 746.T stomach cells; assay type: functional, cell-based
Procedure, shortened: (§2)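 Hs746T and PANC-1 cells kept in Dulbecco's modified Eagle's medium with 10% FBS. Seeded at (1-2) × 10⁴ cells/mL, 24 h preincubation, then graded compound concentrations for 72 h at 37 °C in 5% CO₂. MTT (5 mg/mL solution) added for 4 h, formazan taken up in DMSO, read at 570/690 nm. IC50 is 50% absorbance reduction relative to control. At least two independent experiments averaged.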

SCaBER = test: Cytotoxic activity against human tumor SCaBER bladder cells; assay type: functional, cell-based
Procedure, shortened: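 SCaBER cells maintained in EMEM with 10% FBS and nonessential amino acids. Seeded at (1-2) × 10⁴ cells/mL, 24 h preincubation, then 72 h compound exposure at various concentrations at 37 °C in 5% CO₂. MTT (5 mg/mL) for 4 h, then DMSO, read at 570/690 nm. IC50 is 50% absorbance drop vs control. At least two independent experiments averaged.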

SK-OV-3 = test: Cytotoxic activity against human tumor SK-OV-3 ovary cells; assay type: functional, cell-based; settings: SK-OV-3, Female gonad
Procedure, shortened: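 SKOV3 cells grown in RPMI 1640 with 10% heat-inactivated FBS. Cells at (1-2) × 10⁴ cells/mL, preincubated 24 h, treated with graded concentrations for 72 h at 37 °C in 5% CO₂. MTT readout (5 mg/mL, 4 h), formazan in DMSO, absorbance 570 nm/690 nm. IC50 is the concentration for 50% absorbance reduction vs control. Mean of at least two independent experiments.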

SBC-3 = test: Cytotoxic activity against human tumor SBC-3 lung cells; assay type: functional, cell-based
Procedure, shortened: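 SBC-3 cells cultured in RPMI 1640 plus 10% FBS. Plated at (1-2) × 10⁴ cells/mL, preincubated 24 h, then compound at various concentrations for 72 h at 37 °C in 5% CO₂. MTT solution (5 mg/mL) for 4 h, DMSO solubilization, absorbance 570 nm with 690 nm reference. IC50 is the dose halving absorbance vs control. Mean of at least two independent runs.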

HL-60 = test: Cytotoxic activity against human tumor HL-60 leukemia cells; assay type: functional, cell-based
Procedure, shortened: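 HL-60 cells grown in RPMI 1640 with 20% FBS. Seeded at (1-2) × 10⁴ cells/mL, preincubated 24 h, then exposed to a range of compound concentrations for 72 h at 37 °C in 5% CO₂. Read by MTT (5 mg/mL solution, 4 h), formazan dissolved in DMSO, absorbance 570 nm/690 nm. IC50 is the concentration giving 50% absorbance reduction vs control. Mean of at least two independent experiments.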

PANC-1 = test: Cytotoxic activity against human tumor PANC-1 pancreas cells; assay type: functional, cell-based; procedure, shortened: as §2

Row | Molecule | T/C (Mus musculus [2]) [%] | T/C (Mus musculus [4]) [%] | solubility [5] [µg/mL] | IC50 (P388) [µg/mL] | T/C (Mus musculus [7]) [%] | other results
1 | CN[C@H]1CN(c2ccc3c(=O)c(C(=O)O)cn(-c4nccs4)c3n2)C[C@@H]1OC.Cl | >375 | 200 | 20100 | 0.01 | 250 | T/C (Mus musculus [1]): 300%; T/C (Mus musculus [3]): 150%; T/C (Mus musculus [6]): 225%
2 | CN[C@H]1CN(c2ccc3c(=O)c(C(=O)O)cn(-c4nccs4)c3n2)C[C@@H]1SC.Cl |  |  |  | 0.02 |  | 
3 | CN[C@@H]1CN(c2ccc3c(=O)c(C(=O)O)cn(-c4nccs4)c3n2)C[C@H]1OC.Cl |  | 163 | 19800 | 0.021 | 238 | T/C (Mus musculus [1]): 300%; T/C (Mus musculus [3]): 125%; T/C (Mus musculus [6]): 188%; T/C (Mus musculus [8]): 125%
4 | Cl.O=C(O)c1cn(-c2nccs2)c2nc(N3C[C@@H]4CCCN[C@@H]4C3)ccc2c1=O |  |  |  | 0.017 |  | 
5 | CNC1CCCN(c2ccc3c(=O)c(C(=O)O)cn(-c4nccs4)c3n2)C1.Cl (stereo unspecified) |  |  |  | 0.52 |  | 
6 | Cl.O=C(O)c1cn(-c2nccs2)c2nc(N3CCNCC3)ccc2c1=O |  |  |  | 0.057 |  | 
7 | O=C(O)c1cn(-c2nccs2)c2nc(-c3ccccc3)ccc2c1=O |  |  |  | 6.33 (≈ 18.1 µM) |  | 
8 | Cl.N[C@H]1CN(c2ccc3c(=O)c(C(=O)O)cn(-c4nccs4)c3n2)C[C@@H]1CCl |  |  |  | 0.024 |  | 
9 | CCN[C@H]1CN(c2ccc3c(=O)c(C(=O)O)cn(-c4nccs4)c3n2)C[C@@H]1OC.Cl |  |  |  | 0.025 |  | 
10 | Cl.O=C(O)c1cn(-c2nccs2)c2nc(N3CCc4ccccc4C3)ccc2c1=O |  |  |  | > 10 |  | 
11 | C[C@@H]1CN(c2ccc3c(=O)c(C(=O)O)cn(-c4nccs4)c3n2)C[C@H](C)N1.Cl |  |  |  | 0.081 |  | 
12 | CNC1(C)CCN(c2ccc3c(=O)c(C(=O)O)cn(-c4nccs4)c3n2)C1.Cl (stereo unspecified) | 113 | 163 | 7.2 | 0.018 | 225 | 
13 | C[C@H]1[C@H](N)CCN1c1ccc2c(=O)c(C(=O)O)cn(-c3nccs3)c2n1.Cl |  |  |  | 0.094 |  | 
14 | CNC1CCN(c2ccc3c(=O)c(C(=O)O)cn(-c4nccs4)c3n2)C1.Cl (stereo unspecified) | >375 | 200 | 8 | 0.01 | 300 | 
15 | Cl.NC1CCN(c2ccc3c(=O)c(C(=O)O)cn(-c4nccs4)c3n2)C1 (stereo unspecified) | 125 | 188 | 6.9 | 0.01 | 275 | 
16 | CO[C@H]1CN(c2ccc3c(=O)c(C(=O)O)cn(-c4nccs4)c3n2)C[C@@H]1N.Cl | 338 | 163 | 47 | 0.018 | 238 | 
17 | Cl.NC1CCN(c2nc3c(cc2[N+](=O)[O-])c(=O)c(C(=O)O)cn3-c2nccs2)C1 (stereo unspecified) |  |  |  | 2.29 |  | 
18 | COc1cc([C@@H]2c3cc4c(cc3[C@@H](O[C@@H]3O[C@@H]5CO[C@@H](C)O[C@H]5[C@H](O)[C@H]3O)[C@H]3COC(=O)[C@H]23)OCO4)cc(OC)c1O [ETOPOSIDE] | >375 | 175 |  |  | 250 | T/C (Mus musculus [1]): >375%; IC50 (Hs746T): 3.29 µg/mL (≈ 5.59 µM); IC50 (SCaBER): 0.276 µg/mL (≈ 0.469 µM); T/C (Mus musculus [3]): 138%; IC50 (SK-OV-3): 1.06 µg/mL (≈ 1.8 µM); IC50 (SBC-3): 0.0676 µg/mL (≈ 0.115 µM); IC50 (HL-60): 0.15 µg/mL (≈ 0.255 µM); T/C (Mus musculus [6]): 200%; IC50 (PANC-1): 1.6 µg/mL (≈ 2.72 µM); T/C (Mus musculus [8]): 150%
19 | Cl.Nc1cc(N2CCC(N)C2)nc2c1c(=O)c(C(=O)O)cn2-c1nccs1 (stereo unspecified) |  |  |  | 0.0081 |  | 
20 | C[C@H]1CN(c2ccc3c(=O)c(C(=O)O)cn(-c4nccs4)c3n2)C[C@]1(C)N.Cl |  |  |  | 0.02 |  | 
21 | CC1(N)CCN(c2ccc3c(=O)c(C(=O)O)cn(-c4nccs4)c3n2)C1.Cl (stereo unspecified) | 138 | 150 | 3.8 | 0.019 | 213 | 
22 | CISPLATIN |  | 239 |  |  |  | T/C (Mus musculus [3]): 154%; T/C (Mus musculus [6]): 290%; T/C (Mus musculus [8]): 186%
